# High-throughput results from PubChem BioAssay.
# GSTO1 counter: blocks human GSTO1 in RBBP9 counter-screen; AID 1974; recombinant GSTO1, activity-based probe fluorescence polarization; P78417; 1.1% of 300,000 active; inhibition, % at 5.96 µM;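 active = inhibition above the campaign mean inhibition plus 3 SD, cut at about 35% in these data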;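 also: 0% = GSTO1-1 with DMSO and 100% = wells lacking GSTO1-1 enzyme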
# Fh CTSL1 inh: cathepsin L1 inhibition, PFM18AAP counter-screen; recombinant F. hepatica cathepsin L1, Z-Leu-Arg-MCA fluorescence; inhibition, % at 5.96 µM; 0.49% of 300,000 active;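 active = inhibition above the mean of all tested compounds plus 3 SD, set per screening campaign, cut at about 17% in these data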;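 also: 0% = plate median of test compound wells and 100% = 1 µM Z-Phe-Ala-diazomethylketone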
# UCH37 inh: blocks the human deubiquitinase UCH37; 0.33% of 330,000 active; Q9Y5K5; inhibition, % (test concentration not listed); purified proteasome/UCH37, Ub-AMC cleavage fluorescence;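 active = mean inhibition over replicate wells above about 20%, limit read from the data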;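 also: 0% = compound-free wells with enzyme and 100% = wells lacking proteasome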
#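 Material: Human UCH37 enzyme supplied as purified proteasome complex | Schedule: 30 min compound-proteasome preincubation then 25 min substrate reaction, room temperature | Detection: AMC fluorescence from Ub-AMC cleavage, excitation 355 nm, emission 460 nm | Benchmarks: Wells without proteasome as full block, compound-free enzyme plus substrate as uninhibited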
# PP5 inh: blocks human protein phosphatase 5 activity; P53041; purified PP5c, OMFP substrate fluorescence; inhibition, % at 6.7 µM; 0.18% of 320,000 active;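 active = inhibition above the campaign's mean inhibition across all tested compounds plus 3 SD, cut at about 9.5% in these data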;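 also: 0% = DMSO only and 100% = 100 µM cantharidin control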
# PAD4 FP inh: blocks human protein arginine deiminase 4; 0.41% of 330,000 active; Q9UM07; inhibition, % at 6.36 µM; recombinant PAD4, RCA probe fluorescence polarization;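 active = percent inhibition above a cutoff equal to the mean of all tested compounds plus 3 SD, cut at about 15% in these data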;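 also: 0% = PAD4 with RCA probe and DMSO and 100% = probe without PAD4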
# Target sequence (Q9UM07 whole entry, looked up): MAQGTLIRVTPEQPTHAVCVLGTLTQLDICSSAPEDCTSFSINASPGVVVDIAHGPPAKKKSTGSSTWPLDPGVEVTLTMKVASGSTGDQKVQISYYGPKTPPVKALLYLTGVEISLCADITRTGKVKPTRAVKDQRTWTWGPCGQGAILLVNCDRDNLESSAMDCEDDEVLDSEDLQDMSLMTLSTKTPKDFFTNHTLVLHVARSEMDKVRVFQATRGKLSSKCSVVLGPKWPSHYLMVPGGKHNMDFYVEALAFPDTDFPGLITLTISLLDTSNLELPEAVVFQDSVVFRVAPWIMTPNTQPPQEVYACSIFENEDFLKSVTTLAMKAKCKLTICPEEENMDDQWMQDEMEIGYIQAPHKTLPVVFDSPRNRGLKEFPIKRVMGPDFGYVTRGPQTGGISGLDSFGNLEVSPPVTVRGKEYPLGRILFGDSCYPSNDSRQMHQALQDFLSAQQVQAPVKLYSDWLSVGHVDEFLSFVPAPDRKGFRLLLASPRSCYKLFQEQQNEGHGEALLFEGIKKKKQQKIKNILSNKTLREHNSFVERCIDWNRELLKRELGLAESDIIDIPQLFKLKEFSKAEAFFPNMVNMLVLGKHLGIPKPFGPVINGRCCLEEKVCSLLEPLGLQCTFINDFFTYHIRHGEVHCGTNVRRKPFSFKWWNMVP
# Apaf-1 inh: blocks human Apaf-1 apoptosome activity; O14727; inhibition, % at 20 µM; 0.71% of 330,000 active; reconstituted apoptosome caspase-3 activity, DEVD-Rh110 fluorescence; active = inhibition of at least 40% at 20 µM;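 also: plate controls were DMSO wells for no effect and DEVD-CHO caspase inhibitor wells for full effect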
#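 detection = Rh110 fluorescence intensity | test system = biochemical Apaf-1 apoptosome reconstitution | also added = cytochrome c and DEVD-Rh110 substrate | schedule = 30 min plus 50 min, RT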
# Apaf-1 inh conf: confirmation of Apaf-1 inhibitors. reconstituted apoptosome, caspase-3 DEVD-Rh110 fluorescence. 25% of 1,800 active. AID 504614. inhibition, % at 20 µM. shares compounds with Apaf-1 inh;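 active = mean inhibition of at least 40% at 20 µM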;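 also: plate controls were DMSO wells for no effect and DEVD-CHO caspase inhibitor control wells for full effect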
# Rh110 quench: interferes with Rh110 fluorescence, flagging false Apaf-1 inhibitors. 1,800 tested, under 10 active. Rh110 fluorescence interference, quenched caspase reaction. shares compounds with Apaf-1 inh. activation (fluorescence interference), % at 20 µM. AID 504615;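 active = signal rise of 40% or more at 20 µM, treated as a fluorescence artifact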
# Fluor interf inh: counter-screen for Apaf-1 inhibitors: fluorescence interference, dose response. shares compounds with Apaf-1 inh. 460 tested, under 10 active. fluorescence interference counterscreen, Apaf-1 assay format. IC50, µM; call rule not given here
# Active calls of the source: *; . = no result given; ! = repeats disagree. Only some compounds are listed: those with a hit (about 2% of all), similar ones and a draw of the others.
SMILES,GSTO1 counter,Fh CTSL1 inh,UCH37 inh,PP5 inh,PAD4 FP inh,Apaf-1 inh,Apaf-1 inh conf,Rh110 quench,others
COc1ccc(-c2ccc(/C=N/N3C(=O)C4C5C=CC(C6CC56)C4C3=O)o2)c([N+](=O)[O-])c1 (configuration not stated),10.4,3.3,.,1.8,0.1,14.6,.,.,
COC(=O)/C=C1\S/C(=N\N=CCC(=O)OC)NC1=O,.,.,14.1,.,.,.,.,.,
S=C(Nc1ccc2nsnc2c1)N1CCCC1,29.2,-2.0,10.1,5.4,-16.2,98.4*,8.4,-0.3,
NC(=O)C1CCN(C2=C(NS(=O)(=O)c3ccccc3)C(=O)c3ccccc3C2=O)CC1,11.9,0.0,15.9,1.1,-4.6,21.5,.,.,
Cc1cc(NC(=O)CSCC(=O)Nc2ccc(C)c(C)c2)no1,.,.,-0.4,2.4,-5.9,53.7*,3.5,-3.6,
COc1ccc(-c2ccc(C(c3c(C)[nH][nH]c3=O)c3c(C)[nH][nH]c3=O)o2)c([N+](=O)[O-])c1,.,.,8.0,.,.,75.4*,18.8,-0.7,
O=C(NN=C1C2CC3CC(C2)CC1C3)c1ccncc1,4.3,0.0,2.0,0.8,-2.1,2.7,.,.,
Fc1cccc(NC(=S)Nc2cccc3ccccc23)c1,2.6,1.1,-2.5,3.6,-3.2,29.1,.,.,
COc1ccc2nc(C)cc(N/N=C/c3ccc(F)cc3)c2c1,11.5,0.7,.,2.8,-0.2,49.6*,11.9,5.1,
O=C1CCC(C(=O)OCC(=O)N2N=C3/C(=C\c4ccccc4)CCCC3C2c2ccccc2)N1 (configuration not stated),.,.,3.6,.,.,.,.,.,
Cc1ccc(-n2c(C)cc(C=NNC(=O)CC(=O)NC(C)C)c2C)cc1,.,.,3.0,.,.,.,.,.,
Cc1sc2ncnc(N3CCC(C(=O)N(C)CC(=O)Nc4ccccc4Cl)CC3)c2c1C,0.3,1.4,0.2,2.4,-5.5,59.9*,35.2,0.9,
CC1CC(C)(C)CC2(C1)NC(=O)N(CC(=O)Nc1ccc3[nH]c(=O)[nH]c3c1)C2=O (configuration not stated),.,.,2.1,3.2,-1.9,44.3*,20.2,7.0,
Cc1[nH]c2ccccc2c1/C=N/Nc1nc2ccccc2[nH]1,-21.5,2.9,.,2.9,-6.4,40.0,18.1,9.1,
CCOc1ccc(C=Nn2c(C)nnc2C)cc1OC,.,.,3.9,.,.,.,.,.,
C=CCNC(C(=O)Nc1cccc(OC)c1)c1ccccc1 (configuration not stated),1.7,3.0,3.1,-0.6,-2.5,42.9*,-5.6,3.0,
CC1CN(C(=O)c2cccc(S(=O)(=O)NCc3ccccc3)c2)CC(C)O1 (configuration not stated),.,.,3.2,2.9,-3.5,54.2*,34.7,3.0,
CCOC(=O)c1ccc(N2N=C(C)/C(=C/C=C/c3ccco3)C2=O)cc1,4.7,0.2,8.0,2.3,-5.5,33.9,.,.,
Cc1cccc(N(Cc2ccccc2)C(=O)C2CCN(C(=O)c3ccccc3C)CC2)c1,.,.,1.8,3.2,-2.2,48.5*,37.5,8.9,
CN1CCN(C2=C(NS(=O)(=O)c3cccs3)C(=O)c3ccccc3C2=O)CC1,16.8,-3.7,8.8,1.5,-13.6,31.3,.,.,
CC1CN(S(=O)(=O)c2cccc(C(=O)N(CCc3ccccc3)Cc3ccccc3)c2)CC(C)O1 (configuration not stated),-4.6,2.8,1.6,0.8,0.5,45.3*,20.4,8.6,
C[C@H](CO)N1C[C@H](C)[C@@H](CN(C)Cc2ccc(-c3ccccc3)cc2)Oc2c(NC(=O)Cc3ccccc3)cccc2C1=O,.,.,1.0,.,-0.1,43.4*,26.1,-6.7,
Cc1ccc(/C=C(\C#N)C(=O)NC(C)C)o1,12.8,9.0,11.8,0.1,0.4,-12.8,.,.,
COc1ccc2[nH]c3c(c2c1)CCN1C(=O)C(CC(=O)NCCC2=CCCCC2)C[C@H](C(=O)N2CCOCC2)[C@@]31CCC1CCCC1 (some centres not stated),.,.,1.2,.,-0.8,43.7*,29.3,15.7,
O=[N+]([O-])c1cccc(C=NNc2cc(Cl)nc(-c3ccccc3)n2)c1,.,.,9.8,.,.,.,.,.,
SMILES,GSTO1 counter,Fh CTSL1 inh,UCH37 inh,PP5 inh,PAD4 FP inh,Apaf-1 inh,Apaf-1 inh conf,Rh110 quench,others
CC1(C(=O)NN=Cc2ccccc2)CC1(Br)Br (configuration not stated),.,.,2.9,.,.,.,.,.,
Clc1ccc(C2=Nn3c(nnc3-c3n[nH]c4c3CCC4)SC2)cc1Cl,-9.9,5.1,2.7,2.1,-4.4,42.9*,34.1,3.7,
C(=N\c1c(-c2ccccc2)nc2n1CCS2)/c1ccccc1,-3.5,0.8,.,1.9,-5.1,41.0*,31.8,5.7,
CNC[C@@H]1Oc2ccc(NS(=O)(=O)c3ccc(Cl)cc3)cc2C(=O)N([C@H](C)CO)C[C@@H]1C,.,.,-1.2,.,2.3,45.1*,18.7,17.5,
CC[C@@H](C)[C@@H]1CN([C@@H](CN2CCC[C@H]2CN2C(N)=NC[C@@H]2Cc2ccccc2)C(C)C)C(=N)N1CCCC1CCCC1,.,.,1.2,.,-1.1,63.1*,13.3,10.8,
CN(C)CCCNC(=O)C[C@H]1C[C@H](C(=O)N2CCCCC2)[C@@]2(CCc3ccccc3)c3[nH]c4cc(-c5ccco5)ccc4c3CCN2C1=O,.,.,-2.7,.,-4.4,71.5*,27.7,11.2,
CN1C(=O)CC(Nc2cccc3cccc(N)c23)C1=O (configuration not stated),23.1,-4.6,6.1,2.5,-3.9,53.9*,11.8,2.6,
Cn1cccc1C=Nn1cnnc1,.,.,3.3,.,.,.,.,.,
CCCN(CC(=O)Nc1ccccc1C)C(=O)c1sc2ccccc2c1Cl,.,.,3.0,1.2,0.0,60.6*,44.0*,12.1,Fluor interf inh=>100
CSc1ccc2c(c1)C(N1CCN(C)CC1)Cc1ccccc1S2 (configuration not stated),2.3,0.5,0.6,3.7,-6.7,47.8*!,20.7,17.0,
CC12CCC(=O)N1C(C(=O)Nc1ccccc1N1CCCCC1)CS2 (configuration not stated),.,.,0.4,-0.8,0.0,48.1*,29.0,-0.9,
CCC12CCCN3CCc4c(n(c5ccccc45)C(O)(C(=O)OC)C1)C32 (configuration not stated),-0.8,-1.1,-3.5,2.8,-2.2,40.9*,17.7,-0.3,
C=CCn1c(COc2ccccc2)nnc1SCC(=O)NN=Cc1ccc(C)cc1,.,.,-1.0,.,.,.,.,.,
O=C(CN(c1ccccn1)S(=O)(=O)c1ccccc1)NN=Cc1cccc([N+](=O)[O-])c1,.,.,1.2,.,.,.,.,.,
NS(=O)(=O)c1ccc(N=Nc2ccc(O)c3ncccc23)cc1,32.8,5.9,5.3,4.0,-11.8,11.0,.,.,
CCN(CC)c1ccc(S(=O)(=O)N2CCCCC2)cc1NC(=O)C1CSC2(C)CCC(=O)N12 (configuration not stated),.,.,3.1,2.8,-0.9,51.0*,5.4,1.6,
CC1=CC(=O)C(C(C)C)=CC1=NOS(=O)(=O)c1ccccc1,.,.,3.8,.,.,.,.,.,
